The values below come from PMC13102995 (Biomedicine & Pharmacotherapy, 2026).

Where two headings read alike, the source gives them in different places.

Series [1] relates to neonatal rat dorsal root ganglion (DRG) neurons. The format is cell-based. As to conditions: U73122 5 µM, 1 h; 500 nM capsaicin pulses, 1 µM BK. In outline: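 DRG neurons from 3–5-day-old Wistar rats, collagenase IA digested (2.5 mg/mL, 1 h), grown 48 h on 60-electrode arrays (poly-L-lysine/laminin) with NGF and cytosine arabinoside. Test compound (100 µM) or 0.1% DMSO pre-incubated 1 h in serum medium without NGF; PLC inhibitor at 5 µM. Three 30-s pulses of 500 nM capsaicin (P1–P3); bradykinin used at 1 µM.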

For series [2], the system named is PLCβ. The series is classed as cell-based, Human. As to conditions: U73122 2 µM, HEK293, mean ± SEM; for inhibition of ACh-induced intracellular Ca2+ response: 1 h, 1 µM ACh.
The test system of a further series is PLCγ. Kind of series: TG-induced store-operated calcium. The series is classed as cell-based, human. As to conditions: U73122 2 µM, 1 h; 1 µM TG; HaCaT; mean ± SEM, N = 2. In outline: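 HaCaT on coverslips used 48 h after plating, loaded with 6 µg/mL Fluo-4 AM/0.05% Pluronic plus test compound (100 µM), 0.1% DMSO or 2 µM U73122 for 1 h, then washed ≥20 min. In Ca2+-free solution, 1 µM thapsigargin/0.1 mM EGTA for 3 min, then 2 mM Ca2+ to trigger SOC entry. Cells ≥20 AFU analysed; ΔFSOC/ΔFTG normalised to vehicle.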

In series [3] the test system is PLCβ. Kind of series: PIP2 imaging: BK-induced PLCδ-PH-GFP translocation in HEK293T cells. The format is cell-based, Human. As to conditions: PL2003 100 µM, U73122 2 µM, PL2204 1–100 µM; versus vehicle. In outline:
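HEK293T transfected with PLCδ-PH-GFP, replated 24 h later on poly-D-lysine and imaged after another 24 h. Pre-incubation 1 h with test compound (1, 10, 100 µM), vehicle or 2 µM U73122. Baseline 30 s in Ca2+-containing solution, pH 7.4, then 250 nM bradykinin for 2 min. Translocation = ΔF/F0; time to maximum timed from onset; IC50 from Hill-equation fit.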

The next series deals with T1, PLCβ3 (Homo sapiens, UniProt Q01970).
T1 sequence (Q01970 1-1234): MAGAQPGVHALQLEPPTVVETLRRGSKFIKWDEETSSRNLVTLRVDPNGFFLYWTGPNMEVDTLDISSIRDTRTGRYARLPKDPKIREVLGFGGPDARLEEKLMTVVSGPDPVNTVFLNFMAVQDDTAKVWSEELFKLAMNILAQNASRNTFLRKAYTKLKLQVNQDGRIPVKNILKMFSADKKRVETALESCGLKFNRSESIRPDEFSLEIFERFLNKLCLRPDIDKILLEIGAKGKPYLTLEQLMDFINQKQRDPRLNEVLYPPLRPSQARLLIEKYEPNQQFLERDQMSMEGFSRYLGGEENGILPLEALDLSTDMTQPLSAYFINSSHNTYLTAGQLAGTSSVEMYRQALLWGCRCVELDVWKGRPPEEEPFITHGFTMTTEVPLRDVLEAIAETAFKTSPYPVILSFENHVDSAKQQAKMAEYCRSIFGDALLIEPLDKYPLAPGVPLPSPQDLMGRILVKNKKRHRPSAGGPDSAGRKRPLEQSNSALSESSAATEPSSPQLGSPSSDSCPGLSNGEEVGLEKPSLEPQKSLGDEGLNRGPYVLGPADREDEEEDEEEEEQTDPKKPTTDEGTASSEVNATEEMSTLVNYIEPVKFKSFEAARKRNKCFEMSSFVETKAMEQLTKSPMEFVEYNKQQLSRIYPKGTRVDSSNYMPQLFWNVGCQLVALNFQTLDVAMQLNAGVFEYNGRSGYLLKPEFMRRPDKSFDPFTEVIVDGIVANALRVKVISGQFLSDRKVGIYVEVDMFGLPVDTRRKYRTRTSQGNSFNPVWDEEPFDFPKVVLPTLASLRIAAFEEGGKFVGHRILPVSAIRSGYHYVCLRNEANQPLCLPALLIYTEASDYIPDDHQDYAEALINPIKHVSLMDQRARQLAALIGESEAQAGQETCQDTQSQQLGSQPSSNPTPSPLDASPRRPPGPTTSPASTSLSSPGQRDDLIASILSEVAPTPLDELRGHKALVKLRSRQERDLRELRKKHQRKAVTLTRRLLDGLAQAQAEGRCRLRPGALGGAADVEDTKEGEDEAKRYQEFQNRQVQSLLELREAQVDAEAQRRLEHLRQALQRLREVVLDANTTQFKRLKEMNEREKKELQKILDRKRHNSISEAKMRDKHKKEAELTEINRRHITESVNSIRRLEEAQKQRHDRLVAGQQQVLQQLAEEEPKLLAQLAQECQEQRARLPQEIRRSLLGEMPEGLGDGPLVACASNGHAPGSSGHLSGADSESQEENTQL
In words: Surface plasmon resonance binding to pulled-down PLCβ3. As to conditions: 12.5–200 µM, multi-cycle, HBS-EP+ buffer, 25 °C. In outline: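 Multi-cycle SPR at 25 °C. Peptides at 12.5–200 µM, including a randomized control peptide, in HBS-EP+, injected over active and reference flow cells for 250 s at 5 µL/min, with return to baseline between cycles. Reference-subtracted binding levels were read at the end of injection after baseline subtraction.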

A short description of series [4]: Solubility and aggregation observed on preparation of the peptides. The series is classed as physicochemical. As to conditions: observation.

As for `COc1ccc2c(c1)CC[C@@H]1[C@@H]2CC[C@]2(C)[C@@H](NCCCCCCN3C(=O)C=CC3=O)CC[C@@H]12` [Peptide U73122, 1-(6-((17β-3-methoxyestra-1,3,5(10)-trien-17-yl)amino)hexyl)-1H-pyrrole-2,5-dione], the “inhibition of BK-induced TRPV1 sensitization (P3 - P2)” value in series [1] is reported as “did not significantly attenuate”. The “inhibition of ACh-induced intracellular Ca2+ response” value in the series on PLCβ [2] (experiment of Fig. 2B) came to 40.5 ± 9.4%; in the series on PLCβ [2] (experiment of Fig. 2C), 65.4 ± 4.3%; with PLCβ [2] (experiment of Fig. 2D) it was 51.9 ± 7.5%. Also, the results for the “percentage of ACh-responsive cells normalized to vehicle” value with PLCβ [2] (experiment of Fig. 2C) and in the series with PLCβ [2] (experiment of Fig. 2D) were 66.7 ± 9.3% and 62.0 ± 12.0%, respectively. The “SOC activity (ΔFSOC / ΔFTG normalized to vehicle)” value in the series with PLCγ worked out at 55.4 ± 9.4. Besides, the “time to reach maximum PLCδ-PH-GFP translocation” value with PLCβ [3] was “does not modify”.

Take Ac-IVSNRYSK-NH2 [randomized PL2204]: the “binding to pulled-down PLCβ3 (SPR)” value on PLCβ3 is “strongly reduced binding levels”.

For the molecule Ac-IYSSNV-NH2 [PL2005], the solubility entry in series [4] (in different solvents) was “solubility problems in different solvents”. The aqueous solubility entry in series [4] (prepared in 0.4% DMSO in extracellular solution) is on record as “poor aqueous solubility”.
